What all share (format): functional
In test [1] the test system is Rattus norvegicus. The test is described as follows: The compound was tested for Granuloma generation on CMC-LPS air-pouch model at 3 mg/kg by oral administration. The method in brief:
(§1)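 Rat CMC-LPS air pouch (air, 2% CMC-Na, then LPS 5 ng). Oral dosing in 0.5% methyl cellulose 2 h before LPS. Granuloma wet weight determined 5 days after LPS; % inhibition versus control, with an LPS-free group included.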

For test [2], the system named is Rattus norvegicus. The test is described as follows: Inhibitory activity against IL-1 on CMC-LPS air-pouch model at 3 mg/kg by oral administration. The method in brief:
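Rat CMC-LPS air pouch: air s.c., 2% CMC-Na 24 h later, LPS 5 ng 24 h after that. Compound given orally in 0.5% methyl cellulose 2 h before LPS. Exudate collected at 4 h; IL-1 (extra- plus intracellular) read by LAF assay against a recombinant human IL-1α curve.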

For test [3], the system named is Rattus norvegicus. The test is described as follows: The compound was tested for IL-1 generation on CMC-LPS air-pouch model at 3 mg/kg by oral administration. The method in brief:
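Rats got 10 mL subcutaneous dorsal air, then 6 mL sterile 2% (w/v) CMC-Na in saline into the pouch 24 h later, then 5 ng LPS in 0.5 mL saline 24 h after that. Compound given orally as a suspension in 0.5% methyl cellulose 2 h before LPS. Exudate collected 4 h after LPS. Extra- plus intracellular IL-1 measured by LAF assay against a human recombinant IL-1α curve. Percent inhibition versus control; five rats per group.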

The test system of test [4] is Rattus norvegicus. The test is described as follows: % inhibition against arthritis on adjuvant-untreated paw in rats at 1 mg/kg by oral administration. The method in brief: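 Adjuvant arthritis in rats; drug given orally once daily from the first day of adjuvant treatment. Swelling of the adjuvant-untreated paw measured by plethysmometer on day 15 after adjuvant; % inhibition versus control. Mean ± SEM of 6–10 animals; significance versus control.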

The subject of test [5] is Rattus norvegicus. The test can be described thus: Inhibitory activity against Granuloma on CMC-LPS air-pouch model at 3 mg/kg by oral administration. The method in brief: as §1
Test [6] relates to Rattus norvegicus. The test can be described thus: Inhibitory activity against PGE-2 on CMC-LPS air-pouch model at 3 mg/kg by oral administration. The method in brief:
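Rat CMC-LPS air pouch (air, 2% CMC-Na, then LPS 5 ng). Oral dosing in 0.5% methyl cellulose 2 h before LPS. PGE2 in the exudate supernatant collected 4 h after LPS, measured by radioimmunoassay.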

Test [7] is filed under the species Homo sapiens. The test is described as follows: In vitro inhibitory activity against IL-1 generation by using human monocyte. The method in brief: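 Healthy-donor peripheral mononuclear cells, adhered 1.5 h in RPMI 1640 with 10% heat-inactivated autologous serum. Adherent monocytes then stimulated with LPS 1 μg/mL for 16–18 h in 1% autologous serum with 0.1% ethanol, ± drug. Extra- plus intracellular IL-1 read by LAF assay against a recombinant human IL-1β curve. IC50 by least squares; mean of ≥2 experiments.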

For test [8], the system named is Rattus norvegicus. The test is described as follows: Compound was evaluated in vivo for the percent inhibition of IL-1 generation in rat CMC-LPS air pouch model at 100 uM concentration. The method in brief:
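Rat air pouch: 10 mL air s.c. into the dorsum, 2% CMC-Na in saline 24 h later, then LPS 5 ng 24 h after CMC. Compound given locally in 5% EtOH-RPMI with 30% autologous serum, 100 μM final in exudate, at 30 min before and just before LPS. Exudate IL-1 (extra- plus intracellular) read by LAF at 4 h. n=5; % inhibition ± SEM.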

For test [9], the species on record is Rattus norvegicus. The test can be described thus: In vitro inhibitory activity against IL-1 generation by using rat exudated macrophages. The method in brief:
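Fisher rat peritoneal exudate cells collected 4 days after i.p. 2.5% glycogen. Cells adhered 1.5 h at 37 °C in 1% normal rat serum. Adherent macrophages stimulated with LPS 1 ng/mL for 4 h ± compound. Intracellular IL-1 read by LAF assay against a recombinant human IL-1α curve. IC50 by least squares; mean of duplicates.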

The source of these data is ChEMBL document CHEMBL1126114, “A novel orally active inhibitor of IL-1 generation: synthesis and structure-activity relationships of 3-(4-hydroxy-1-naphthalenyl)-2-propenoic acid derivatives” (J Med Chem, 1992).

The inhibition in vivo is the change of the read-out against control, counted positive when it falls. For orientation: IC50 means the midpoint of a concentration-inhibition curve. A lower IC50 goes with greater potency in that assay. As usually defined, the Inhibition is the change of the read-out against control, counted positive when it falls. Low readings indicate a response near the control, high ones a response far below the control.

In the case of `COc1ccc2c(c1)c(CC(=O)O)c(C)n2C(=O)c1ccc(Cl)cc1` [INDOMETHACIN], in [1], the Wet weight was 2.08 g. Moreover, the inhibition in vivo at 3 mg/kg in test [2] was < 25%; in [5], < 25%; in test [6], 97%. The IL-1 level in test [3] was determined as 995 units/mL. Also, the inhibition in vivo at 1 mg/kg in test [4] was 47.8%.

Consider `CCc1cccc2c(/C=C/C(=O)O)cc(Cl)c(O)c12`, for which the half-maximal inhibitory concentration (IC50) was 5.4 µM in [7] and 6 µM in test [9]. In addition, the Inhibition in test [8] is on record as <25%.
